Two compounds from the M2OR odorant receptor database can be followed below.

What all share (details): stereoisomer not certain
For one test, the target named is T1, OR11H12 (Homo sapiens) (UniProt B2RN74).
T1 sequence (whole entry): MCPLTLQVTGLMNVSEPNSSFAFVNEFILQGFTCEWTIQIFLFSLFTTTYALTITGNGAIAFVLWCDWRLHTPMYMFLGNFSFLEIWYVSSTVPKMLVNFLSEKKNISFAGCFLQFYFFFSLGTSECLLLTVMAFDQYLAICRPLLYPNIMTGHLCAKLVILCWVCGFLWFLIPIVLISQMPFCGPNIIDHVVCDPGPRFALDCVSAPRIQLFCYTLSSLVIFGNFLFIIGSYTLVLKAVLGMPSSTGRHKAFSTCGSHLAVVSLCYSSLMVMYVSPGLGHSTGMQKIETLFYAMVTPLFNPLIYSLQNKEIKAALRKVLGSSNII
Summed up: (§1)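 Assay methods differ from source to source, frequently being transient luciferase assays in mammalian cell lines. For each receptor–molecule pair, the label responsive (active) applies when the original authors judged the measured signal statistically different from baseline, and non-responsive (inactive) applies otherwise.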

Another test concerns the target T2, OR11H2 (Homo sapiens) (UniProt Q8NH07).
T2 sequence (whole entry): T1 sequence (whole entry) with Q7H, T33S, T49I, W68R, C156Y, M181K, R199L, S269P
Summed up:
as §1

The next test has as its target T3, OR11H4 (Homo sapiens) (UniProt Q8NGC9).
T3 sequence (whole entry): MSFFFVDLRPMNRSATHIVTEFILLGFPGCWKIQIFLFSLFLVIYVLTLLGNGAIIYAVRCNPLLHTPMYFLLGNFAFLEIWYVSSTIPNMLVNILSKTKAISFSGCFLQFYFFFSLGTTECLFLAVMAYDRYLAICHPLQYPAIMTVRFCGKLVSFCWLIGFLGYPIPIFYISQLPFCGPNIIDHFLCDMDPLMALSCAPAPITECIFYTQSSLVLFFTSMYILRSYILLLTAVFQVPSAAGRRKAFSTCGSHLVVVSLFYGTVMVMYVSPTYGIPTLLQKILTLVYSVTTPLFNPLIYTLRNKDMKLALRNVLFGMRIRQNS
In short, it runs like this:
as §1

The target in another test is T4, OR11H6 (Homo sapiens) (UniProt Q8NGC7).
T4 sequence (whole entry): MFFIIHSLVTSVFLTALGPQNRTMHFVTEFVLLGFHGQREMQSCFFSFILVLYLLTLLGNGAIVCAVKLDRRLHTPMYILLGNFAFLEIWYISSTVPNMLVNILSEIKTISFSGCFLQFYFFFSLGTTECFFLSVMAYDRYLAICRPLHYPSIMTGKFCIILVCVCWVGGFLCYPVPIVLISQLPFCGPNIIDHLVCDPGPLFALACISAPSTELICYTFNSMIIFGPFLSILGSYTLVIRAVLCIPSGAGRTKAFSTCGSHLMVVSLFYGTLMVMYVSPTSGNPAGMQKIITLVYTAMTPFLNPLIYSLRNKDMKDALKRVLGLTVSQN
Summed up:
as §1

The target in another test is T5, OR11L1 (Homo sapiens) (UniProt Q8NGX0).
T5 sequence (whole entry): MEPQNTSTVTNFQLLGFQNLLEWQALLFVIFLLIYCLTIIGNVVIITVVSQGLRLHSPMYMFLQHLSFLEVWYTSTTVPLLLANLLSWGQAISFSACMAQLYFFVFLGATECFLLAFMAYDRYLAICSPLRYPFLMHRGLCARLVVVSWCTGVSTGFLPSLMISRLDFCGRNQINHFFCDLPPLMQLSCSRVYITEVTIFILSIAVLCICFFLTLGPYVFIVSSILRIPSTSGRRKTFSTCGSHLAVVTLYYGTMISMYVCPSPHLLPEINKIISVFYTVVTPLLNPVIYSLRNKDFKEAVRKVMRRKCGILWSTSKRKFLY
Summed up: as §1

Another test has as its target T6, OR12D2 (Homo sapiens) (UniProt P58182).
T6 sequence (whole entry): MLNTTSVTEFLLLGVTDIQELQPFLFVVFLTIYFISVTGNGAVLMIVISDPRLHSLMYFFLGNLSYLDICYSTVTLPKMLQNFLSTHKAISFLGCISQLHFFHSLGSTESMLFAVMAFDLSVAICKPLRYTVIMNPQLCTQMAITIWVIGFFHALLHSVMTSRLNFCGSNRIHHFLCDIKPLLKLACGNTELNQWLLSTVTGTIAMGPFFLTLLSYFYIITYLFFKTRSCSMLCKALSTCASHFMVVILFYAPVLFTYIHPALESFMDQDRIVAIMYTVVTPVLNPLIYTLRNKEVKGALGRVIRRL
Summed up:
as §1

The target in another test is T7, OR12D3 (Homo sapiens) (UniProt Q9UGF7).
T7 sequence (whole entry): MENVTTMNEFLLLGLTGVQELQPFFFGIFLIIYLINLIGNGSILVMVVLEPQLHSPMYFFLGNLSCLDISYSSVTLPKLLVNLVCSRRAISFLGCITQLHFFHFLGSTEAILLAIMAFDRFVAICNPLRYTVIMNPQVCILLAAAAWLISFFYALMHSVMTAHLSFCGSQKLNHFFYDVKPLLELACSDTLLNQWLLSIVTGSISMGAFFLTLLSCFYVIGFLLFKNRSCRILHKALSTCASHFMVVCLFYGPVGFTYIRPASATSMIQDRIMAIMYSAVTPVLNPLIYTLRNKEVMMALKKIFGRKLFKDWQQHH
Summed up: as §1

For a further test, the target named is T8, OR13A1 (Homo sapiens) (UniProt Q8NGR1).
T8 sequence (whole entry): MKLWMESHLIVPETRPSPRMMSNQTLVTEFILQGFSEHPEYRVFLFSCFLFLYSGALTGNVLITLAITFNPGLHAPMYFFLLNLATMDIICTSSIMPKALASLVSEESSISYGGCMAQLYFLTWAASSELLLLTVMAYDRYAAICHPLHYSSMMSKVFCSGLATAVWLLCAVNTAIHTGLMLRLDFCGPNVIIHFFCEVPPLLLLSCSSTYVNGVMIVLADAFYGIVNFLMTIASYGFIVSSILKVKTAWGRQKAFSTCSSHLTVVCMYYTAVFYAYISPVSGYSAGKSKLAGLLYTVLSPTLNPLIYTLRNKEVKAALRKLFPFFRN
In short, it runs like this: as §1

For the next test, the target named is T9, OR13C2 (Homo sapiens) (UniProt Q8NGS9).
T9 sequence (whole entry): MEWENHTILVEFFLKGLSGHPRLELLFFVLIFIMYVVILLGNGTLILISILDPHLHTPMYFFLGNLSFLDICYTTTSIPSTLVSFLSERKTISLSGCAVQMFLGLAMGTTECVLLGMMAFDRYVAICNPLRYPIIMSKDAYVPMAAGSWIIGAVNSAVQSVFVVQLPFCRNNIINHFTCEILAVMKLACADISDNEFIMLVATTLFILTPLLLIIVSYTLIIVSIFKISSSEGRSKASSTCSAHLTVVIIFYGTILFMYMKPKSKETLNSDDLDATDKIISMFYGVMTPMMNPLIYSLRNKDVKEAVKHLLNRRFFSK
Summed up:
as §1

Another test has as its target T10, OR13C3 (Homo sapiens) (UniProt Q8NGS6).
T10 sequence (whole entry): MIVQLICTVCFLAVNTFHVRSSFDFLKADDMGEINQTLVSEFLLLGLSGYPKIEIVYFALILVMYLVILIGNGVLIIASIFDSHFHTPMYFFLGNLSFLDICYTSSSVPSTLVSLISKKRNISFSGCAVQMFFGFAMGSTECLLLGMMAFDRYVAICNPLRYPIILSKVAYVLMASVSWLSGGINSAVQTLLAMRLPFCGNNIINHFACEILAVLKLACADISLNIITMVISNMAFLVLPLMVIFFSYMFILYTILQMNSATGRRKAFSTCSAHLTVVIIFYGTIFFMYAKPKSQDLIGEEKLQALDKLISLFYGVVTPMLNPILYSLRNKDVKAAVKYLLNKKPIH
In short, it runs like this:
as §1

Another test deals with T11, OR13C4 (Homo sapiens) (UniProt Q8NGS5).
T11 sequence (whole entry): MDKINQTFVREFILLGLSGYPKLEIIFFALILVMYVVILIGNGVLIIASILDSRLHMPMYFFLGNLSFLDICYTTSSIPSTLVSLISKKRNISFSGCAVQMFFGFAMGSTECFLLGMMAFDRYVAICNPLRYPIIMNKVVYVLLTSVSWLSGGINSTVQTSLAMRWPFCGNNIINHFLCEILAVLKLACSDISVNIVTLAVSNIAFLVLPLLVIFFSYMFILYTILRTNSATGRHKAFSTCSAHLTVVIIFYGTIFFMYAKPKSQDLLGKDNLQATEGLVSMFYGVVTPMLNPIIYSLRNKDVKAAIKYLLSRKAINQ
In short, it runs like this:
as §1

A further test addresses T12, OR13C5 (Homo sapiens) (UniProt Q8NGS8).
T12 sequence (whole entry): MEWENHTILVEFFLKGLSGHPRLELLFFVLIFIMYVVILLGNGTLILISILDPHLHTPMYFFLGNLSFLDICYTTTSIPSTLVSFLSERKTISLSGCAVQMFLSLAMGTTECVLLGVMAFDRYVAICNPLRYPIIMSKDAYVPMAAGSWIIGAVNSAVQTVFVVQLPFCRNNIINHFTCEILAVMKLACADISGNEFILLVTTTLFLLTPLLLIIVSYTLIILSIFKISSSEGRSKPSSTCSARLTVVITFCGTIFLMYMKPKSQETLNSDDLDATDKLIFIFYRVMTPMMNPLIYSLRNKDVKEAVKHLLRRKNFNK
In short, it runs like this: as §1

In the next test the target is T13, OR13C8 (Homo sapiens) (UniProt Q8NGS7).
T13 sequence (whole entry): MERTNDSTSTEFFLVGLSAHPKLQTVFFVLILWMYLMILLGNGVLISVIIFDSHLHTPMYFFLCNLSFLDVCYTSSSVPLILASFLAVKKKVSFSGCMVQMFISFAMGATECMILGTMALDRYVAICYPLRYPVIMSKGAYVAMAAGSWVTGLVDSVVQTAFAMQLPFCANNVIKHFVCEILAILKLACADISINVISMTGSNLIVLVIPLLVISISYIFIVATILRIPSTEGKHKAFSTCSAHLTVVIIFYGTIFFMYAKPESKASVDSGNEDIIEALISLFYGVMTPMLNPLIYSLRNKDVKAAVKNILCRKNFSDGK
Summed up:
as §1

The next test addresses T14, OR13C9 (Homo sapiens) (UniProt Q8NGT0).
T14 sequence (whole entry): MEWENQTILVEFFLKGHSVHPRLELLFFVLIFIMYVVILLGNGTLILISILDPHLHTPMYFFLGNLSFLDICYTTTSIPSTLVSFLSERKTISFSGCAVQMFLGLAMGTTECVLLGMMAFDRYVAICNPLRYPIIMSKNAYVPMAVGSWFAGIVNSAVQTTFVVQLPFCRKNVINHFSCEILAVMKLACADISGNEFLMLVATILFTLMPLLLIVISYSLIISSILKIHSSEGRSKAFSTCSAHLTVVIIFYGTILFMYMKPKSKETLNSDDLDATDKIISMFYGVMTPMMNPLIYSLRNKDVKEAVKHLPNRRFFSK
In short, it runs like this: as §1

Another test deals with T15, OR13D1 (Homo sapiens) (UniProt Q8NGV5).
T15 sequence (whole entry): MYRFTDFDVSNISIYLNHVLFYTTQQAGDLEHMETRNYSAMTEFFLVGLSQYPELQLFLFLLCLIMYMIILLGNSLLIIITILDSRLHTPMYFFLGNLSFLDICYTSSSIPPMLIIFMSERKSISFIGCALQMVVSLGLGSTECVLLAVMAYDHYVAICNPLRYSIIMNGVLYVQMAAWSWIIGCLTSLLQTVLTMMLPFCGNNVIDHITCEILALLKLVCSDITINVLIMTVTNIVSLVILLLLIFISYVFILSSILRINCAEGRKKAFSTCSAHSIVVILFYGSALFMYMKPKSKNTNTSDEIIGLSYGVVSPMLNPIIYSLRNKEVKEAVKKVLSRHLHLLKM
In short, it runs like this:
as §1

A further test deals with T16, OR13F1 (Homo sapiens) (UniProt Q8NGS4).
T16 sequence (whole entry): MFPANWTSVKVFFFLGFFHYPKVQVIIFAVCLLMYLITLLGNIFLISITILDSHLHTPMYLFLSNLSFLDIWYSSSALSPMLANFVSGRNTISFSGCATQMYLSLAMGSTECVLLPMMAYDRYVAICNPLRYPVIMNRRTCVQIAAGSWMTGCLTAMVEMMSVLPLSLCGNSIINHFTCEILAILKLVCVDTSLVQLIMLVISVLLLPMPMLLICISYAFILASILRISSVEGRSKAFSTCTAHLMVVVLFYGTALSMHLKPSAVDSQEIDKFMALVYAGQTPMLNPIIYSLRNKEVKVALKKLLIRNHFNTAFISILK
In short, it runs like this: as §1

The target in the next test is T17, OR13G1 (Homo sapiens) (UniProt Q8NGZ3).
T17 sequence (whole entry): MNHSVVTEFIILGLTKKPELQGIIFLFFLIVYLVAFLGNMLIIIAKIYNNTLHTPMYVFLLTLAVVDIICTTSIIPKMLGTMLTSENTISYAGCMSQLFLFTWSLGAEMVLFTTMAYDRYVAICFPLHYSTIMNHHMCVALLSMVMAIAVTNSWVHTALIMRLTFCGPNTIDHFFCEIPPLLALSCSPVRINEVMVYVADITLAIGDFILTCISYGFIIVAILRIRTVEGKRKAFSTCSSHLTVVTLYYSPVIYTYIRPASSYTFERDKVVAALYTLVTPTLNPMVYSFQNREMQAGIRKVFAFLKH
Summed up:
as §1

Positions count from the first letter of the chain named.

For the compound `O=c1ccc2ccccc2o1`, the “odorant receptor agonist call” value with OR11H12 (Homo sapiens) is “active”.

For the compound `CC1=C(O)C(=O)OC1C` (stereo not drawn), the “odorant receptor agonist call” value in the test with OR11H12 (Homo sapiens), in the test with OR11H2 (Homo sapiens), with OR11H4 (Homo sapiens), with OR11H6 (Homo sapiens), in the test with OR11L1 (Homo sapiens) and with OR12D2 (Homo sapiens) was “inactive” each time. For the same compound, the “odorant receptor agonist call” value with OR12D3 (Homo sapiens), in the test with OR13A1 (Homo sapiens), with OR13C2 (Homo sapiens), in the test with OR13C3 (Homo sapiens), in the test with OR13C4 (Homo sapiens) and with OR13C5 (Homo sapiens) was “inactive” each time. For the same compound, the “odorant receptor agonist call” value with OR13C8 (Homo sapiens), with OR13C9 (Homo sapiens), with OR13D1 (Homo sapiens), in the test with OR13F1 (Homo sapiens) and with OR13G1 (Homo sapiens) was “inactive” each time.
